ChEMBL document CHEMBL1255475, “Mutant prevention concentrations of four carbapenems against gram-negative rods” (2010)

Legend:
Escherichia coli [1] = assay: Antibacterial activity against beta-lactamase-positive ESBL-negative Escherichia coli E437 incubated up to 7 days by agar dilution method; assay type: functional; conditions: E437, 168 h
In short: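 MIC by CLSI agar dilution, with quality-control strains in each run. Beta-lactamase status was set by 30 μg cefazolin Kirby-Bauer disk diffusion. ESBL status was set by cefotaxime and ceftazidime disks (30 μg) with and without clavulanic acid (10 μg).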

Escherichia coli [2] = assay: Ratio of mutant prevention concentration to minimum Inhibitory concentration for beta-lactamase-negative Escherichia coli E344; assay type: functional
Escherichia coli [3] = assay: Ratio of mutant prevention concentration to minimum Inhibitory concentration for beta-lactamase-negative Escherichia coli E348; assay type: functional
Escherichia coli [4] = assay: Ratio of mutant prevention concentration to minimum Inhibitory concentration for beta-lactamase-negative Escherichia coli E408; assay type: functional
Escherichia coli [5] = assay: Ratio of mutant prevention concentration to minimum Inhibitory concentration for beta-lactamase-negative Escherichia coli E409; assay type: functional
Escherichia coli [6] = assay: Ratio of mutant prevention concentration to minimum Inhibitory concentration for beta-lactamase-positive ESBL-negative Escherichia coli E412; assay type: functional
Escherichia coli [7] = assay: Ratio of mutant prevention concentration to minimum Inhibitory concentration for beta-lactamase-negative Escherichia coli E425; assay type: functional
Escherichia coli [8] = assay: Ratio of mutant prevention concentration to minimum Inhibitory concentration for beta-lactamase-positive ESBL-positive Escherichia coli E446; assay type: functional
Escherichia coli [9] = assay: Ratio of mutant prevention concentration to minimum Inhibitory concentration for beta-lactamase-positive ESBL-negative Escherichia coli E430; assay type: functional
Escherichia coli [10] = assay: Ratio of mutant prevention concentration to minimum Inhibitory concentration for beta-lactamase-positive ESBL-positive Escherichia coli E451; assay type: functional
Escherichia coli [11] = assay: Ratio of mutant prevention concentration to minimum Inhibitory concentration for beta-lactamase-positive ESBL-positive Escherichia coli E460; assay type: functional
Escherichia coli [12] = assay: Ratio of mutant prevention concentration to minimum Inhibitory concentration for beta-lactamase-positive ESBL-positive Escherichia coli E465; assay type: functional
Klebsiella pneumoniae [13] = assay: Ratio of mutant prevention concentration to minimum Inhibitory concentration for beta-lactamase-negative Klebsiella pneumoniae E357; assay type: functional
Klebsiella pneumoniae [14] = assay: Ratio of mutant prevention concentration to minimum Inhibitory concentration for beta-lactamase-negative Klebsiella pneumoniae E360; assay type: functional
Klebsiella pneumoniae [15] = assay: Ratio of mutant prevention concentration to minimum Inhibitory concentration for beta-lactamase-negative Klebsiella pneumoniae E361; assay type: functional
Klebsiella pneumoniae [16] = assay: Ratio of mutant prevention concentration to minimum Inhibitory concentration for beta-lactamase-positive ESBL-negative Klebsiella pneumoniae E509; assay type: functional
Klebsiella pneumoniae [17] = assay: Ratio of mutant prevention concentration to minimum Inhibitory concentration for beta-lactamase-positive ESBL-positive Klebsiella pneumoniae E478; assay type: functional
Klebsiella pneumoniae [18] = assay: Ratio of mutant prevention concentration to minimum Inhibitory concentration for beta-lactamase-positive ESBL-negative Klebsiella pneumoniae E481; assay type: functional
Klebsiella pneumoniae [19] = assay: Ratio of mutant prevention concentration to minimum Inhibitory concentration for beta-lactamase-positive ESBL-positive Klebsiella pneumoniae E453; assay type: functional
Klebsiella pneumoniae [20] = assay: Ratio of mutant prevention concentration to minimum Inhibitory concentration for beta-lactamase-positive ESBL-positive Klebsiella pneumoniae E457; assay type: functional
Klebsiella pneumoniae [21] = assay: Ratio of mutant prevention concentration to minimum Inhibitory concentration for beta-lactamase-positive ESBL-negative Klebsiella pneumoniae E511; assay type: functional
Pseudomonas aeruginosa [22] = assay: Antibacterial activity against Pseudomonas aeruginosa P356 incubated up to 7 days by agar dilution method; assay type: functional; conditions: P356, 168 h
Pseudomonas aeruginosa [23] = assay: Antibacterial activity against Pseudomonas aeruginosa P335 incubated up to 7 days by agar dilution method; assay type: functional; conditions: P335, 168 h
Pseudomonas aeruginosa [24] = assay: Antibacterial activity against Pseudomonas aeruginosa P320 incubated up to 7 days by agar dilution method; assay type: functional; conditions: P320, 168 h
Pseudomonas aeruginosa [25] = assay: Antibacterial activity against Pseudomonas aeruginosa P327 incubated up to 7 days by agar dilution method; assay type: functional; conditions: P327, 168 h
Pseudomonas aeruginosa [26] = assay: Antibacterial activity against Pseudomonas aeruginosa P323 incubated up to 7 days by agar dilution method; assay type: functional; conditions: P323, 168 h
Pseudomonas aeruginosa [27] = assay: Antibacterial activity against Pseudomonas aeruginosa P334 incubated up to 7 days by agar dilution method; assay type: functional; conditions: P334, 168 h
Pseudomonas aeruginosa [28] = assay: Antibacterial activity against Pseudomonas aeruginosa P337 incubated up to 7 days by agar dilution method; assay type: functional; conditions: P337, 168 h
Pseudomonas aeruginosa [29] = assay: Antibacterial activity against Pseudomonas aeruginosa P338 incubated up to 7 days by agar dilution method; assay type: functional; conditions: P338, 168 h
Pseudomonas aeruginosa [30] = assay: Antibacterial activity against Pseudomonas aeruginosa P328 incubated up to 7 days by agar dilution method; assay type: functional; conditions: P328, 168 h
Pseudomonas aeruginosa [31] = assay: Antibacterial activity against Pseudomonas aeruginosa P365 incubated up to 7 days by agar dilution method; assay type: functional; conditions: P365, 168 h
Pseudomonas aeruginosa [32] = assay: Antibacterial activity against Pseudomonas aeruginosa P340 incubated up to 7 days by agar dilution method; assay type: functional; conditions: P340, 168 h
Acinetobacter baumannii [33] = assay: Antibacterial activity against Acinetobacter baumannii A890 assessed as mutant prevention concentration after overnight incubation; assay type: functional
Acinetobacter baumannii [34] = assay: Antibacterial activity against Acinetobacter baumannii A901 assessed as mutant prevention concentration after overnight incubation; assay type: functional
Pseudomonas aeruginosa [35] = assay: Antibacterial activity against Pseudomonas aeruginosa P320 assessed as mutant prevention concentration after overnight incubation; assay type: functional
Acinetobacter baumannii [36] = assay: Antibacterial activity against Acinetobacter baumannii A892 assessed as mutant prevention concentration after overnight incubation; assay type: functional
Pseudomonas aeruginosa [37] = assay: Antibacterial activity against Pseudomonas aeruginosa P349 incubated up to 7 days by agar dilution method; assay type: functional; conditions: P349, 168 h
Pseudomonas aeruginosa [38] = assay: Antibacterial activity against Pseudomonas aeruginosa P358 incubated up to 7 days by agar dilution method; assay type: functional; conditions: P358, 168 h
Pseudomonas aeruginosa [39] = assay: Antibacterial activity against Pseudomonas aeruginosa P376 incubated up to 7 days by agar dilution method; assay type: functional; conditions: P376, 168 h
Acinetobacter baumannii [40] = assay: Antibacterial activity against Acinetobacter baumannii A929 incubated up to 7 days by agar dilution method; assay type: functional; conditions: A929, 168 h
Acinetobacter baumannii [41] = assay: Antibacterial activity against Acinetobacter baumannii A885 incubated up to 7 days by agar dilution method; assay type: functional; conditions: A885, 168 h
Acinetobacter baumannii [42] = assay: Antibacterial activity against Acinetobacter baumannii A901 incubated up to 7 days by agar dilution method; assay type: functional; conditions: A901, 168 h
Acinetobacter baumannii [43] = assay: Antibacterial activity against Acinetobacter baumannii A903 incubated up to 7 days by agar dilution method; assay type: functional; conditions: A903, 168 h
Acinetobacter baumannii [44] = assay: Antibacterial activity against Acinetobacter baumannii A865 incubated for 24 h by agar dilution method; conditions: A865, 24 h
Acinetobacter baumannii [45] = assay: Antibacterial activity against Acinetobacter baumannii A851 incubated for 24 h by agar dilution method; conditions: A851, 24 h
Acinetobacter baumannii [46] = assay: Antibacterial activity against Acinetobacter baumannii A911 incubated for 24 h by agar dilution method; conditions: A911, 24 h
Acinetobacter baumannii [47] = assay: Antibacterial activity against Acinetobacter baumannii A928 incubated for 24 h by agar dilution method; conditions: A928, 24 h
Acinetobacter baumannii [48] = assay: Antibacterial activity against Acinetobacter baumannii A864 incubated for 24 hrs by agar dilution method; conditions: A864, 24 h

C[C@@H](O)[C@H]1C(=O)N2C(C(=O)O)=C(S[C@@H]3CN[C@H](C(=O)Nc4cccc(C(=O)O)c4)C3)[C@H](C)[C@H]12
2: Ratio (Klebsiella pneumoniae [17]) | Ratio (Klebsiella pneumoniae [18]) | Ratio (Klebsiella pneumoniae [19])
8: Ratio (Escherichia coli [5]) | Ratio (Klebsiella pneumoniae [21])
>8: Ratio (Escherichia coli [9])
4: Ratio (Escherichia coli [2]) | Ratio (Escherichia coli [3]) | Ratio (Escherichia coli [4]) | Ratio (Escherichia coli [7]) | Ratio (Escherichia coli [8]) | Ratio (Escherichia coli [11]) | Ratio (Klebsiella pneumoniae [13]) | Ratio (Klebsiella pneumoniae [14]) | Ratio (Klebsiella pneumoniae [15]) | Ratio (Klebsiella pneumoniae [16]) | Ratio (Klebsiella pneumoniae [20])
>16: Ratio (Escherichia coli [12])
0.06 µg/mL: MIC (Escherichia coli [1])
16: Ratio (Escherichia coli [6]) | Ratio (Escherichia coli [10])

C[C@@H](O)[C@H]1C(=O)N2C(C(=O)O)=C(S[C@@H]3CN[C@H](CNS(N)(=O)=O)C3)[C@H](C)[C@H]12 [DORIPENEM]
2 µg/mL: MIC (Pseudomonas aeruginosa [23]) | MIC (Pseudomonas aeruginosa [30]) | MIC (Acinetobacter baumannii [40])
4 µg/mL: MIC (Acinetobacter baumannii [41]) | MIC (Acinetobacter baumannii [42]) | MIC (Acinetobacter baumannii [45]) | MIC (Acinetobacter baumannii [46])
1 µg/mL: MIC (Pseudomonas aeruginosa [28]) | MPC (Acinetobacter baumannii [33]) | MIC (Acinetobacter baumannii [43])
2: Ratio (Escherichia coli [2]) | Ratio (Escherichia coli [3]) | Ratio (Escherichia coli [4]) | Ratio (Escherichia coli [7]) | Ratio (Escherichia coli [8]) | Ratio (Escherichia coli [10]) | Ratio (Klebsiella pneumoniae [13]) | Ratio (Klebsiella pneumoniae [14]) | Ratio (Klebsiella pneumoniae [15]) | Ratio (Klebsiella pneumoniae [19]) | Ratio (Klebsiella pneumoniae [20])
>16: Ratio (Klebsiella pneumoniae [16]) | Ratio (Klebsiella pneumoniae [17]) | Ratio (Klebsiella pneumoniae [21])
8 µg/mL: MPC (Acinetobacter baumannii [34]) | MIC (Pseudomonas aeruginosa [38]) | MIC (Acinetobacter baumannii [44]) | MIC (Acinetobacter baumannii [48])
0.5 µg/mL: MIC (Pseudomonas aeruginosa [26]) | MIC (Pseudomonas aeruginosa [31]) | MIC (Pseudomonas aeruginosa [37]) | MIC (Pseudomonas aeruginosa [39]) | MIC (Acinetobacter baumannii [47])
0.125 µg/mL: MIC (Pseudomonas aeruginosa [27]) | MIC (Pseudomonas aeruginosa [32])
0.25 µg/mL: MIC (Pseudomonas aeruginosa [22]) | MIC (Pseudomonas aeruginosa [24]) | MIC (Pseudomonas aeruginosa [25]) | MIC (Pseudomonas aeruginosa [29])
0.06 µg/mL: MIC (Escherichia coli [1])
64 µg/mL: MPC (Acinetobacter baumannii [36])
>2 µg/mL: MPC (Pseudomonas aeruginosa [35])
16: Ratio (Escherichia coli [12])
4: Ratio (Escherichia coli [5]) | Ratio (Escherichia coli [6]) | Ratio (Escherichia coli [9]) | Ratio (Escherichia coli [11]) | Ratio (Klebsiella pneumoniae [18])

C[C@@H](O)[C@H]1C(=O)N2C(C(=O)O)=C(SCCNC=N)C[C@H]12 [IMIPENEM ANHYDROUS]
64 µg/mL: MPC (Acinetobacter baumannii [36])
8 µg/mL: MPC (Acinetobacter baumannii [34])
1 µg/mL: MPC (Acinetobacter baumannii [33])
32 µg/mL: MPC (Pseudomonas aeruginosa [35])

C[C@@H](O)[C@H]1C(=O)N2C(C(=O)O)=C(S[C@@H]3CN[C@H](C(=O)N(C)C)C3)[C@H](C)[C@H]12 [MEROPENEM]
0.25 µg/mL: MIC (Pseudomonas aeruginosa [25]) | MIC (Pseudomonas aeruginosa [27]) | MIC (Pseudomonas aeruginosa [29]) | MIC (Pseudomonas aeruginosa [32])
1 µg/mL: MIC (Pseudomonas aeruginosa [28]) | MIC (Pseudomonas aeruginosa [31]) | MPC (Acinetobacter baumannii [33]) | MIC (Pseudomonas aeruginosa [37]) | MIC (Pseudomonas aeruginosa [39]) | MIC (Acinetobacter baumannii [47])
4 µg/mL: MIC (Pseudomonas aeruginosa [23]) | MIC (Acinetobacter baumannii [45]) | MIC (Acinetobacter baumannii [46])
>8 µg/mL: MPC (Pseudomonas aeruginosa [35])
0.5 µg/mL: MIC (Pseudomonas aeruginosa [22]) | MIC (Pseudomonas aeruginosa [24]) | MIC (Pseudomonas aeruginosa [26])
2 µg/mL: MIC (Pseudomonas aeruginosa [30]) | MIC (Acinetobacter baumannii [40]) | MIC (Acinetobacter baumannii [41]) | MIC (Acinetobacter baumannii [42]) | MIC (Acinetobacter baumannii [43])
0.06 µg/mL: MIC (Escherichia coli [1])
8 µg/mL: MPC (Acinetobacter baumannii [34]) | MIC (Pseudomonas aeruginosa [38]) | MIC (Acinetobacter baumannii [44]) | MIC (Acinetobacter baumannii [48])
